According to ChEMBL document CHEMBL2321751, “Optimization of chloronitrobenzamides (CNBs) as therapeutic leads for human African trypanosomiasis (HAT)” (J Med Chem, 2013):
Values after ≈ are worked out from the molar mass of the structure shown. Blank lines part the entries; values can stand above or below the molecule they belong to.

Tests used:
[1] = test system: Trypanosoma brucei brucei; experiment: Antitrypanosomal activity against blood stream stage of Trypanosoma brucei brucei after 48 hrs by Cell Titre Glo assay; type: functional, organism-based
Outline: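 Culture-adapted parasites were grown in HMI-9 with 10% heat-inactivated FBS, 10% Serum Plus and penicillin/streptomycin to 1 × 10⁶ cells/mL, then diluted to 1 × 10⁴ cells/mL. DMSO dilution series were pin-transferred and plates held 48 h at 37 °C in 5% CO2. After 30 min at room temperature, CellTiter-Glo was added and luminescence read after 8 min.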

[2] = test system: Trypanosoma brucei gambiense; experiment: Antitrypanosomal activity against Trypanosoma brucei gambiense KO48 after 70 hrs by Alamar Blue assay; type: functional, organism-based; settings: KO48, 70 h
Outline: (§1)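 T. b. gambiense strains were grown in HMI-9 with 15% heat-inactivated FBS and 5% human serum. 10000 trypanosomes per well were seeded into serial drug dilutions and held 70 h at 37 °C in humidified 5% CO2. Resazurin was then added for a further 4–6 h, and fluorescence was read (ex 536/em 588 nm). IC50 was taken by linear regression from sigmoidal dose-inhibition curves.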

[3] = test system: Trypanosoma brucei gambiense; experiment: Antitrypanosomal activity against Trypanosoma brucei gambiense DAL 898R after 70 hrs by Alamar Blue assay; type: functional, organism-based; outline: as §1
[4] = test system: Trypanosoma brucei rhodesiense; experiment: Antitrypanosomal activity against bloodstream forms of wild type Trypanosoma brucei rhodesiense STIB900 after 70 hrs by Alamar Blue assay; type: functional, organism-based; settings: STIB900, 70 h
Outline: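 T. b. rhodesiense STIB 900 was cultured in MEM with Earle's salts and Baltz supplements (0.2 mM 2-mercaptoethanol, 1 mM Na-pyruvate, 0.5 mM hypoxanthine, 15% heat-inactivated horse serum). 2000 bloodstream forms per well were exposed to serial drug dilutions for 70 h at 37 °C in humidified 5% CO2. Resazurin followed for 2–4 h, read by fluorescence (ex 536/em 588 nm). IC50 came from sigmoidal curves by linear regression.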

[5] = test system: Trypanosoma brucei gambiense; experiment: Antitrypanosomal activity against Trypanosoma brucei gambiense STIB930 after 70 hrs by Alamar Blue assay; type: functional, organism-based; settings: STIB930, 70 h; outline: as §1
[6] = test system: Trypanosoma brucei brucei; experiment: Antitrypanosomal activity against Trypanosoma brucei brucei 221 after 48 hrs by Cell Titre Glo assay; type: functional, organism-based; settings: Trypanosoma brucei, 221, 48 h
Outline: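 Bloodstream-form parasites grown in HMI-9 with 10% heat-inactivated FBS, 10% Serum Plus and penicillin/streptomycin at 37 °C, 5% CO₂, to 1 × 10⁶ cells/mL. Diluted to 1 × 10⁴ cells/mL, then dosed with a DMSO dilution series by pin transfer. Incubated 48 h at 37 °C, 5% CO₂. Viability read by CellTiter-Glo luminescence. EC₅₀ from a variable-slope sigmoidal fit. Mean of six replicates, errors as 95% CI.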

Raji = experiment: Cytotoxicity against human Raji cells after 72 hrs by Cell Titre Glo assay; type: cell-based
Outline: (§2)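 Human cells grown to 80% confluence were plated in 384-well format and received compound dilutions by pin tool. After 72 h at 37 °C in 5% CO2, viability was measured by CellTiter-Glo luminescence.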

HepG2 = experiment: Cytotoxicity against human HepG2 cells after 72 hrs by Cell Titre Glo assay; type: cell-based; settings: HepG2, 72 h; outline: as §2
HEK293 = experiment: Cytotoxicity against HEK293 cells after 72 hrs by Cell Titre Glo assay; type: cell-based; settings: Homo sapiens, HEK293, 72 h; outline: as §2
[7] = Permeability of the compound at pH 7.4 by PAMPA; type: ADME; settings: for Papp: PAMPA, read-out: permeability
Outline: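 Compound (10 mM DMSO stock) was diluted in system solution buffer pH 7.4 and placed in the donor chamber of a PAMPA sandwich whose membrane was coated with GIT lipid. Acceptor buffer filled the acceptor chamber, and the assembly was stirred for 30 min. Donor and acceptor UV spectra (250–500 nm) were compared with a reference to give the permeability coefficient. Run in triplicate.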

[8] = Kinetic solubility of the compound in PBS buffer at pH 7.4 after 18 hrs by UV spectrophotometric analysis; type: physicochemical; settings: for Kinetic_solubility: buffer, pH 7.4, 18 h, BLD = below limit of detection; for solubility kinetic at 18 h: PBS buffer, pH 7.4, read-out: Kinetic_solubility
Outline: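 Compound from a 10 mM stock was added to PBS pH 7.4 and left 18 h at room temperature. The suspension was filtered, and the filtrate was mixed 1:1 with 1-propanol. Solubility was derived from UV spectrum AUC (250–500 nm) relative to a 1-propanol/PBS reference. Run in triplicate.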

[9] = Half life in human liver microsomes; type: ADME, Microsome
Outline: (§3)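 Liver microsomes (human: pooled from 200 mixed-gender donors; mouse: female […]) were diluted in 0.1 M potassium phosphate, pH 7.4, with EDTA, then spiked from a 2 mM DMSO/acetonitrile compound stock. Reactions were started with cofactor solutions A+B and kept at 37 °C with shaking. Samples at 0, 0.5, 1, 2 and 4 h were quenched with cold methanol containing 10 μM warfarin and analysed by UPLC-MS (SIR). k = −2.303 × slope of log peak-area ratio versus time; t1/2 = 0.693/k.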

[10] = Half life in mouse liver microsomes; type: ADME, Microsome; outline: as §3
BJ = experiment: Cytotoxicity against human BJ cells after 72 hrs by Cell Titre Glo assay; type: cell-based; outline: as §2

Structure (SMILES): O=C(Nc1ccc(-c2nc3ccccc3o2)cc1)c1cc([N+](=O)[O-])ccc1Cl
- EC50 [1]: 6100 nM

Structure (SMILES): Nc1nc(N)nc(Nc2ccc([As]3SCC(CO)S3)cc2)n1 (stereo not drawn) [MELARSOPROL]
- EC50 [2]: 14 nM
- EC50 [3]: 12 nM
- EC50 [4]: 7.2 nM
- EC50 [5]: 6.7 nM

Structure (SMILES): O=C(Nc1cccc(C(F)(F)F)c1)c1cc([N+](=O)[O-])ccc1Cl
- EC50 [1]: 950 nM

Structure (SMILES): N=C(N)c1ccc(OCCCCCOc2ccc(C(=N)N)cc2)cc1 [PENTAMIDINE]
- EC50 [2]: 51 nM
- EC50 [6]: 12 nM
- EC50 [3]: 0.9 nM
- EC50 [4]: 0.6 nM
- EC50 [5]: 0.7 nM

Structure (SMILES): COc1ccc(-c2nc3ccccc3s2)cc1NC(=O)c1cc([N+](=O)[O-])ccc1Cl
- EC50 (Raji): > 25000 nM
- EC50 (HepG2): > 25000 nM
- EC50 (HEK293): > 25000 nM
- EC50 [6]: 120 nM
- permeability ([7]; pampa, BLD = below limit of detection): BLD
- Kinetic_solubility [8]: BLD
- EC50 [4]: 73 nM
- EC50 [5]: 63 nM
- half-life [9]: 3.7 h
- half-life [10]: > 4 h
- EC50 (BJ): > 25000 nM

Structure (SMILES): O=C(Nc1ccc(F)c(-c2nc3ccccc3s2)c1)c1cc([N+](=O)[O-])ccc1Cl
- EC50 (Raji): > 25000 nM
- EC50 (HepG2): > 25000 nM
- EC50 (HEK293): > 25000 nM
- EC50 [6]: 250 nM
- Papp [7]: 17 ×10⁻⁶ cm/s
- solubility kinetic at 18 h [8]: 0.49 µM (≈ 0.21 µg/mL)
- EC50 [4]: 69 nM
- EC50 [5]: 63 nM
- EC50 (BJ): > 25000 nM

Structure (SMILES): O=C(Nc1ccc2oc(-c3ccccc3F)nc2c1)c1cc([N+](=O)[O-])ccc1Cl
- EC50 [1]: 4900 nM

Structure (SMILES): Cc1cc(NC(=O)c2cc([N+](=O)[O-])ccc2Cl)cc(-c2nc3ccccc3s2)c1O
- EC50 (Raji): > 25000 nM
- EC50 (HepG2): > 25000 nM
- EC50 (HEK293): > 25000 nM
- EC50 [6]: > 10000 nM
- Papp [7]: 48 ×10⁻⁶ cm/s
- solubility kinetic at 18 h [8]: 0.43 µM (≈ 0.189 µg/mL)
- EC50 (BJ): > 25000 nM

Structure (SMILES): O=C(Nc1ccc(-c2nc3ccccc3[nH]2)cc1)c1cc([N+](=O)[O-])ccc1Cl
- EC50 [1]: 4100 nM

Structure (SMILES): O=C(Nc1ccc(F)c(Cl)c1)c1cc([N+](=O)[O-])ccc1Cl
- EC50 [1]: 950 nM

More lines, main results first:

- EC50 [1]: 500 nM
Structure (SMILES): COc1cccc2sc(NC(=O)c3cc([N+](=O)[O-])ccc3Cl)nc12

- EC50 [1]: > 33000 nM
Structure (SMILES): Cc1ccc2nc(NC(=O)c3cc([N+](=O)[O-])ccc3Cl)[nH]c2c1

- EC50 [1]: 3100 nM
Structure (SMILES): O=C(Nc1cccc(-c2nc3ncccc3o2)c1)c1cc([N+](=O)[O-])ccc1Cl

- EC50 [1]: 2800 nM
Structure (SMILES): O=C(Nc1ccc2oc(-c3ccccc3Cl)nc2c1)c1cc([N+](=O)[O-])ccc1Cl

- EC50 [1]: 4200 nM
Structure (SMILES): O=C(Nc1ccc2oc(-c3ccccc3Br)nc2c1)c1cc([N+](=O)[O-])ccc1Cl

- EC50 [6]: 6 nM
- Papp [7]: 41 ×10⁻⁶ cm/s
- Kinetic_solubility [8]: BLD
- EC50 [4]: 13 nM
- EC50 [5]: 36 nM
- half-life [9]: > 4 h
- half-life [10]: > 4 h
Structure (SMILES): Cc1ccc(-c2nc3ccccc3s2)cc1NC(=O)c1cc([N+](=O)[O-])ccc1Cl
- EC50 (Raji): > 14000 nM
- EC50 (HepG2): > 14000 nM
- EC50 (HEK293): > 14000 nM
- EC50 (BJ): > 14000 nM

- EC50 [1]: 370 nM
Structure (SMILES): O=C(Nc1nc(-c2ccc(F)cc2)cs1)c1cc([N+](=O)[O-])ccc1Cl

- EC50 [6]: 160 nM
- Papp [7]: 191 ×10⁻⁶ cm/s
- Kinetic_solubility [8]: BLD
- EC50 [4]: 230 nM
- EC50 [5]: 200 nM
Structure (SMILES): O=C(Nc1cc(-c2nc3ccccc3s2)ccc1F)c1cc([N+](=O)[O-])ccc1Cl
- EC50 (Raji): > 25000 nM
- EC50 (HepG2): > 25000 nM
- EC50 (HEK293): > 25000 nM
- EC50 (BJ): > 25000 nM

- EC50 [1]: 1100 nM
Structure (SMILES): Cc1ccc2nc(NC(=O)c3cc([N+](=O)[O-])ccc3Cl)sc2c1
